Active and inactive are the calls of the source. The rule behind the calls is not given here. Where only a bound is given, the exact number is not on record here.

The first test deals with Rattus norvegicus. In words: Minimum effective dose at which significant increase in uterine weight/body weight in rat was determined (in vivo); expressed as % increase relative to ovariectomized (OVX) controls. The test is classed as functional.
Conditions: not given
A digest of the protocol:
(§1)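 In 75-day OVX Sprague–Dawley rats dosed orally for 4 days, beginning 2 weeks post-ovariectomy with 5–6 rats per group, whole uteri were weighed the morning after fasting. MED is the lowest dose giving a significant (p≤0.05) rise in uterine weight/body weight, expressed as % increase over OVX controls ±SE.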
The compound `Cc1ccc2c(C(=O)c3ccc(OCCN4CCCCC4)cc3)c(-c3ccc(O)cc3)sc2c1.Cl` came in with an Increase of 23.9%.
Still for that read-out and setting: the same measure for `CSc1ccc(-c2sc3cc(O)ccc3c2C(=O)c2ccc(OCCN3CCCCC3)cc2)cc1`: 50.2%; for `O=C(O)c1ccc2c(C(=O)c3ccc(OCCN4CCCCC4)cc3)c(-c3ccc(O)cc3)sc2c1`: 40.8%.
The same measure, in the same setting: the same measure for `CCc1ccc(-c2sc3cc(O)ccc3c2C(=O)c2ccc(OCCN3CCCCC3)cc2)cc1`: 29.7%.

In another test the test system is MCF7. The test can be described thus: Inhibition of MCF-7 cell proliferation stimulated by 10e-[…] M 17-beta-estradiol; Not active at the doses tested. The format is functional, cell-based, Homo sapiens.
Conditions: not given
`O=C(O)c1ccc2c(C(=O)c3ccc(OCCN4CCCCC4)cc3)c(-c3ccc(O)cc3)sc2c1`: the IC50 entry was “Not Active”.

In another test the target is T1, Estrogen receptor (Homo sapiens, UniProt Q92731+P03372). The test can be described thus: In vitro relative binding affinity by competition with [3H]17-beta-estradiol for estrogen receptor in MCF-7 cell lysate; Not active at the doses tested. The format is cell-based.
Conditions: not given
A digest of the protocol:
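Human MCF-7 cell lysate (0.5–1.0 mg/mL total protein) incubated 18 h at 4 °C with 0.5 nM [3H]17β-estradiol and serial dilutions of test compound. Unbound radioligand removed with dextran/charcoal and centrifugation; bound label in the supernatant counted by scintillation. RBA = IC50(17β-estradiol)/IC50(test compound) × 100.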
As to `Cc1ccc2c(C(=O)c3ccc(OCCN4CCCCC4)cc3)c(-c3ccc(O)cc3)sc2c1.Cl`, the “relative binding affinity (RBA)” value is “inactive”.
On the same count and under the same terms, the entry for `O=C(O)c1ccc2c(C(=O)c3ccc(OCCN4CCCCC4)cc3)c(-c3ccc(O)cc3)sc2c1` is “inactive”.

A further test has as its target T1, Estrogen receptor. The note with it: mcf7.
For the compound `Cc1ccc2c(C(=O)c3ccc(OCCN4CCCCC4)cc3)c(-c3ccc(O)cc3)sc2c1.Cl`, the IC50 is reported as 300 nM.
Still for that read-out and setting: the same measure for `CCc1ccc(-c2sc3cc(O)ccc3c2C(=O)c2ccc(OCCN3CCCCC3)cc2)cc1`: 5 nM.

The test system of a further test is Rattus norvegicus. In words: Minimum effective dose at which significant increase in uterine eosinophil peroxidase (EPO) activity in rat was determined (in vivo). The test is classed as functional. The note with it: read-out: MED.
For `Cc1ccc2c(C(=O)c3ccc(OCCN4CCCCC4)cc3)c(-c3ccc(O)cc3)sc2c1.Cl`, the minimal effective dose was over 10 mg/kg.
On the same count and under the same terms, the figure for `CSc1ccc(-c2sc3cc(O)ccc3c2C(=O)c2ccc(OCCN3CCCCC3)cc2)cc1` is 1 mg/kg; for `O=C(O)c1ccc2c(C(=O)c3ccc(OCCN4CCCCC4)cc3)c(-c3ccc(O)cc3)sc2c1` it is over 10 mg/kg.
In the case of `CCc1ccc(-c2sc3cc(O)ccc3c2C(=O)c2ccc(OCCN3CCCCC3)cc2)cc1`, the minimal effective dose amounted to 1 mg/kg.

In a further test the test system is Rattus norvegicus. The test can be described thus: Dose required to reduce serum cholesterol by 50% relative to OVX controls was determined (in vivo). The test is classed as functional.
Conditions: not given
A digest of the protocol:
(§2)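 OVX Sprague–Dawley rats (75 days old), 5–6 per group, dosed once daily by oral gavage for 4 consecutive days, starting 14 days after ovariectomy. Vehicle was 20% β-hydroxycyclodextrin at 1 mL/kg, or 1.5% carboxymethylcellulose in some cases. Rats were fasted after the last dose and bled by cardiac puncture next morning.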
Consider `Cc1ccc2c(C(=O)c3ccc(OCCN4CCCCC4)cc3)c(-c3ccc(O)cc3)sc2c1.Cl`, for which the ED50 was over 10 mg/kg.
Still for that read-out and setting: the same measure for `CSc1ccc(-c2sc3cc(O)ccc3c2C(=O)c2ccc(OCCN3CCCCC3)cc2)cc1`: 0.9 mg/kg; for `O=C(O)c1ccc2c(C(=O)c3ccc(OCCN4CCCCC4)cc3)c(-c3ccc(O)cc3)sc2c1`: 9 mg/kg.
On the same count and under the same terms, the same measure for `CCc1ccc(-c2sc3cc(O)ccc3c2C(=O)c2ccc(OCCN3CCCCC3)cc2)cc1`: 4.3 mg/kg.

The test system of a further test is Rattus norvegicus. The test can be described thus: Eosinophil peroxidase activity expressed as Vmax was determined in rat (in vivo). The test is classed as functional.
Conditions: not given
Consider `CCc1ccc(-c2sc3cc(O)ccc3c2C(=O)c2ccc(OCCN3CCCCC3)cc2)cc1`, for which the Increase amounted to 39.9 Vmax.

Another test relates to Rattus norvegicus. The test can be described thus: Percent decrease in serum cholesterol relative to OVX control at 10 mg/kg in rat was determined (in vivo).
Conditions: not given
The test is classed as functional. A digest of the protocol: as §2
With `Cc1ccc2c(C(=O)c3ccc(OCCN4CCCCC4)cc3)c(-c3ccc(O)cc3)sc2c1.Cl`, the Decrease was found to be 21.6%.
Still for that read-out and setting: the figure for `CSc1ccc(-c2sc3cc(O)ccc3c2C(=O)c2ccc(OCCN3CCCCC3)cc2)cc1` is 75.3%; for `O=C(O)c1ccc2c(C(=O)c3ccc(OCCN4CCCCC4)cc3)c(-c3ccc(O)cc3)sc2c1` it is 53.3%; for `CCc1ccc(-c2sc3cc(O)ccc3c2C(=O)c2ccc(OCCN3CCCCC3)cc2)cc1` it is 57.4%.

A further test deals with Rattus norvegicus. In words: Percent decrease in serum cholesterol relative to OVX control at 0.1 mg/kg in rat was determined (in vivo).
Conditions: not given
The test is classed as functional. A digest of the protocol:
as §2
`Cc1ccc2c(C(=O)c3ccc(OCCN4CCCCC4)cc3)c(-c3ccc(O)cc3)sc2c1.Cl`: the Decrease is 16.9%.
Same read-out and setting: the figure for `CSc1ccc(-c2sc3cc(O)ccc3c2C(=O)c2ccc(OCCN3CCCCC3)cc2)cc1` is 27.7%; for `O=C(O)c1ccc2c(C(=O)c3ccc(OCCN4CCCCC4)cc3)c(-c3ccc(O)cc3)sc2c1` it is -16.4%; for `CCc1ccc(-c2sc3cc(O)ccc3c2C(=O)c2ccc(OCCN3CCCCC3)cc2)cc1` it is 3.3%.

The next test has as its system Rattus norvegicus. The test can be described thus: Percent decrease in serum cholesterol relative to OVX control at 1 mg/kg in rat. The format is functional.
Conditions: not given
A digest of the protocol:
as §2
For the compound `Cc1ccc2c(C(=O)c3ccc(OCCN4CCCCC4)cc3)c(-c3ccc(O)cc3)sc2c1.Cl`, the Decrease came out at 33.9%.
Same read-out and setting: the figure for `CSc1ccc(-c2sc3cc(O)ccc3c2C(=O)c2ccc(OCCN3CCCCC3)cc2)cc1` is 51.5%; for `O=C(O)c1ccc2c(C(=O)c3ccc(OCCN4CCCCC4)cc3)c(-c3ccc(O)cc3)sc2c1` it is 12.5%.
The same measure, in the same setting: the figure for `CCc1ccc(-c2sc3cc(O)ccc3c2C(=O)c2ccc(OCCN3CCCCC3)cc2)cc1` is 37.2%.

A further test concerns Rattus norvegicus. In words: Minimum effective dose at which significant increase in uterine weight/body weight in rat was determined (in vivo). The test is classed as functional. The note with it: read-out: MED. A digest of the protocol:
as §1
On to `Cc1ccc2c(C(=O)c3ccc(OCCN4CCCCC4)cc3)c(-c3ccc(O)cc3)sc2c1.Cl`, for which the minimal effective dose came out at 1 mg/kg.
Same read-out and setting: the same measure for `CSc1ccc(-c2sc3cc(O)ccc3c2C(=O)c2ccc(OCCN3CCCCC3)cc2)cc1`: 1 mg/kg; for `O=C(O)c1ccc2c(C(=O)c3ccc(OCCN4CCCCC4)cc3)c(-c3ccc(O)cc3)sc2c1`: 1 mg/kg.
The same measure, in the same setting: the figure for `CCc1ccc(-c2sc3cc(O)ccc3c2C(=O)c2ccc(OCCN3CCCCC3)cc2)cc1` is 10 mg/kg.

A further test has as its system Rattus norvegicus. In words: Eosinophil peroxidase activity expressed as Vmax was determined in rat (in vivo) Eosinophil peroxidase activity expressed as Vmax was determined in rat (in vivo). The format is functional. The arrangement: unit not given here.
Conditions: not given
Compound `CSc1ccc(-c2sc3cc(O)ccc3c2C(=O)c2ccc(OCCN3CCCCC3)cc2)cc1` gave an Eosinophil peroxidase activity (Vmax) of 37.5.

For the origin of these results see ChEMBL document CHEMBL1130160 (J Med Chem, 1997).
